Source: PubChem BioAssay
NS3 helicase inh = inhibitors of HCV NS3 helicase, primary screen, biochemical, Cy5 molecular beacon fluorescence; inhibition, % at 10.9 µM; 0.56% of 290,000 active; Hepatitis C virus NS3 helicase; NS3 helicase DNA unwinding;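 active = inhibition above the mean of all tested compounds plus 3 SD, set per campaign, cut at about 35% in these data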
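Compound dosing – single dose, 10.9 µM nominal final, DMSO 0.8% final · System – NS3 helicase fragment of HCV · Buffer or medium – MOPS pH 6.5, MgCl2, DTT, Tween20, BSA · Signal – Cy5 beacon fluorescence read at start and 1 h · Also added – annealed dual-labelled DNA beacon duplex, ATP-started · Schedule – 1 h at 25 °C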
XBP1 UPR activ = activators of adaptive XBP1 UPR arm, primary screen, cell-based, CHO-XBP1 luciferase reporter, luminescence, uHTS | activation, % at 20 µM | IRE1-XBP1 UPR activation; percent of tunicamycin response, DMSO as zero | 0.33% of 330,000 active;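 active = versus positive control, 20 µM dose yields 30% or more activation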
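incubation = overnight seeding at 37 °C, 6 h compound treatment at 37 °C | assay system = CHO-XBP1 cells stably carrying IRE1-XBP1-driven luciferase reporter | input = 1000 cells per well | detection = luciferase luminescence | dosing = single point, 20 µM final compound, 1% DMSO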
PfM18AAP inh-1 = PfM18AAP inhibitors, malaria aminopeptidase, primary screen, biochemical, QFRET, recombinant enzyme. M18 aspartyl aminopeptidase (Plasmodium falciparum 3D7). inhibition, % at 7.35 µM. 1.2% of 290,000 active. H-Glu-NHMec fluorogenic cleavage;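 active = inhibition above the campaign mean inhibition over all tested compounds plus 3 SD, cut at about 28% in these data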
CHOP UPR activ = activators of apoptotic CHOP UPR arm, primary screen, cell-based, CHO-CHOP luciferase reporter, luminescence, uHTS; AID 449763, 2010; activation, % at 10 µM; UPR activation; percent of tunicamycin response over DMSO baseline; 0.34% of 330,000 active;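 active = at 10 µM dose, activation of 40% or more, normalized to positive control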
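System: CHO-CHOP luciferase reporter cell line | Buffer or medium: F12 medium containing 10% fetal bovine serum | Doses: One dose, 10 µM in 0.5% DMSO | Times: 6 h compound exposure at 37 °C after overnight seeding | Signal: Luciferase luminescence | Read-out: % activation vs tunicamycin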
p97 ATPase inh = inhibitors of human p97 ATPase, primary screen, biochemical | 0.42% of 220,000 active | AID 1481, 2009 | recombinant p97 ATPase, Kinase-Glo ATP luminescence, 3 h | Transitional endoplasmic reticulum ATPase (Homo sapiens), P55072 | inhibition, % at 8 µM; in the data active = inhibition above about 15%
CHOP inh = inhibitors of CHOP promoter induction, primary screen, cell-based, unfolded protein response, luciferase reporter. AID 2732, 2010. 3.8% of 220,000 active. inhibition, % at 10 µM. CHO-K1 CHOP-promoter luciferase, tunicamycin-induced, 15-18 h;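 active = compounds that reduced the stress-induced luciferase reporter signal by more than about 70% of percent inhibition, limit read from the data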
PfM18AAP inh-2 = PfM18AAP inhibitors, malaria aminopeptidase, confirmation, biochemical, QFRET, recombinant enzyme, triplicate | shares compounds with PfM18AAP inh-1 | H-Glu-NHMec fluorogenic cleavage | inhibition, % at 7.35 µM | 28% of 2,400 active | AID 2170, 2009;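 active = mean inhibition over replicate wells above the hit cutoff set for the earlier primary screen, cut at about 29% in these data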
CTSL1 counter = cathepsin L1 inhibitors, retest, confirmation, counter-screen for PFM18AAP inhibitor project, biochemical, QFRET, triplicate; purified cathepsin L1, Z-Leu-Arg-MCA fluorescence; 2,400 tested, under 10 active; shares compounds with PfM18AAP inh-1; inhibition, % at 5.96 µM;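 active = average inhibition across replicates above the hit cutoff set in the earlier primary screen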
Target sequence (P07711 whole entry, looked up): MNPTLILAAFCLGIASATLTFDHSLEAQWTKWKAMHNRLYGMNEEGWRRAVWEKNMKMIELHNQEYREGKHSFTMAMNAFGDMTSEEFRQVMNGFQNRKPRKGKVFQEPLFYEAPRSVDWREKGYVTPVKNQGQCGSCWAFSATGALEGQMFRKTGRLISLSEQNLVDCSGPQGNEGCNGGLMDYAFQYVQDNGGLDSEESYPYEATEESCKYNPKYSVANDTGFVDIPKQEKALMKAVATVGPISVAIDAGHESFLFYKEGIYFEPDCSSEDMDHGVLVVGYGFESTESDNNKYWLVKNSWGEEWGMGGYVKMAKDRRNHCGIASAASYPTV
Hits are given with their value; 0 = inactive; - = no result shown. An excerpt weighted towards active compounds, which were near 4.5% of everything screened.

SMILES	NS3 helicase inh	XBP1 UPR activ	PfM18AAP inh-1	CHOP UPR activ	p97 ATPase inh	CHOP inh	PfM18AAP inh-2	CTSL1 counter
CC(C)(C)OC(=O)CNC(=O)c1[nH]cnc1C(=O)NC(c1ccccc1)c1ccccc1	0	0	0	0	-	-	-	-
COc1cc(/C=N/Nc2nncn2/N=C/c2ccc(O)c(OC)c2)ccc1O	0	0	63	0	0	0	42	0
O=C(O)COc1ccccc1/C=N/NC(=O)c1cc(-c2ccc(Cl)cc2)nc2ccccc12	0	0	0	0	0	0	-	-
C/C(=N\Nc1cccc(C(=O)O)c1)c1ccc(Cl)s1	0	0	41	0	0	0	0	0
O=C(c1ccccc1)N1CCN(c2ccc([N+](=O)[O-])c(NCc3cccnc3)c2)CC1	0	0	44	0	0	0	0	0
N#Cc1c(NC(=O)CSc2ccccn2)oc(-c2ccccc2)c1-c1ccccc1	0	0	50	0	0	0	0	0
CCNC(=S)NNC(=O)c1ccc(OC)cc1	0	0	33	0	0	0	0	0
O=C(O)c1ccc2c(c1)C1C=CCC1C(c1ccncc1)N2 (configuration not stated)	0	0	37	0	0	0	0	0
Cc1nc2ccccc2nc1N/N=C/c1ccc(O)cc1	0	0	37	0	0	0	0	0
Cc1ccccc1S(=O)(=O)N1[C@@H](c2ccc(F)cc2)C(C(=O)O)=CC[C@H]1c1ccc(Cl)cc1	-	0	-	0	-	-	-	-
COc1ccc(C)cc1NC(=O)Nn1cnnc1	0	0	62	0	0	0	56	0
Cc1ccc(C)c(S(=O)(=O)Nc2ccc(O)c(Sc3ncn[nH]3)c2)c1	0	0	39	0	0	0	0	0
N#Cc1ccc(-c2ccccc2)nc1SCC(=O)c1cc2ccccc2oc1=O	0	0	34	0	0	0	0	0
CCn1c(=O)c(C(=O)Nc2ncccc2C)c(O)c2ccccc21	0	0	0	0	0	0	-	-
O=C(Nn1cnnc1)c1ccccc1CCc1ccccc1	0	0	42	0	0	0	35	0
COc1ccc(NC(=O)CSC2=C(C#N)C(c3ccco3)C(C(=O)Nc3nc4ccccc4s3)=C(C)N2)cc1 (configuration not stated)	0	0	0	0	0	-	-	-
Cc1nc(C)c(C(=O)OCC(=O)Nc2cccc(C)c2C)s1	-	0	-	0	-	-	-	-
Cc1cccc(NCc2ccc(N(C)C)cc2)n1	0	0	0	0	-	-	-	-
CC(=O)c1ccc(OC(=O)CCc2nc3ccccc3s2)cc1	0	0	39	0	0	0	0	0
NC(=S)Nc1cc(Cl)ccc1Cl	0	0	0	0	0	0	-	-
Oc1ccc(Br)cc1CNc1cccc2cccnc12	0	0	46	0	-	-	0	103
S=c1[nH]c(-c2ccccc2)cn1-c1ccccc1	0	0	46	0	-	-	35	0
COc1ccc(S(=O)(=O)N(CCc2ccccc2)CC(=O)N/N=C/c2ccc3c(c2)OCO3)cc1	0	0	0	0	0	0	-	-
Cc1ccc(NS(=O)(=O)c2cccc(C(=O)NNC(=O)c3cccn3C)c2)c(C)c1	0	0	0	0	-	-	-	-
COCCCNC(=S)NNC(=O)c1ccc2c(c1)OCO2	0	0	35	0	0	0	0	0
SMILES	NS3 helicase inh	XBP1 UPR activ	PfM18AAP inh-1	CHOP UPR activ	p97 ATPase inh	CHOP inh	PfM18AAP inh-2	CTSL1 counter
CC1C(=O)C(C)C(c2ccccc2F)NC1c1ccccc1F (configuration not stated)	0	0	0	0	-	-	-	-
Cc1cc(C)n(-c2ccc(NC(=O)C3CCCCN3C(=O)c3cc(C)oc3C)cc2)n1 (configuration not stated)	0	0	0	0	-	-	-	-
O=C(O)c1ccnc(SCC(=O)c2ccccc2)c1	0	0	50	0	0	0	0	0
Cc1cccc2sc(NNC(=O)c3ccc(S(=O)(=O)N4CCCC(C)C4)cc3)nc12 (configuration not stated)	0	-	38	-	0	0	0	0
Cc1nnc(SC(C)C(=O)Nc2ccc(Cl)cc2Cl)[nH]c1=O (configuration not stated)	-	0	-	0	-	-	-	-
CN(C)c1cccc(NC(=O)Cc2ccc(F)cc2)c1	0	0	39	0	0	0	0	0
Cc1nonc1NC(=O)CSc1nc2ccccc2[nH]1	0	0	0	0	0	0	-	-
NC(=O)c1ccc(N2CCN(c3ccc(O)cc3)CC2)c([N+](=O)[O-])c1	0	0	50	0	0	0	0	0
Nc1nnc(CC(=O)N/N=C/c2cc([N+](=O)[O-])cc(Br)c2O)s1	0	0	37	0	0	0	0	0
CCN1CCN(c2cc(N3CCN(C(=O)c4ccco4)CC3)c3c4c(onc24)-c2ccccc2C3=O)CC1	0	0	0	0	-	-	-	-
Cc1ccc(S(=O)(=O)Nc2ccc(O)c(Sc3ncn[nH]3)c2)cc1	0	0	56	0	0	0	0	0
COc1ccc(-c2nc(N/N=C(\C)c3ccc(O)cc3)c3ccccc3n2)cc1	0	0	63	0	0	0	0	0
Cc1cccn2c(=O)c(C=O)c(N3CCC4(CC3)OCCO4)nc12	0	0	0	0	0	0	-	-
CCc1nnc(NC(=O)CSc2nnc(CNC(=O)c3cc(OC)c(OC)c(OC)c3)o2)s1	0	0	41	0	0	0	0	0
Cc1ccc2nc3c(c(Nc4ccc(O)cc4)c2c1)CCC3	0	0	33	0	-	-	0	0
COc1ccc(C2C=C(c3ccc(C)c(C)c3)Nc3ncnn32)c(OC)c1OC (configuration not stated)	0	-	0	-	0	0	-	-
O=C(NCC1CCCO1)c1csc(Nc2cccc3ccccc23)n1 (configuration not stated)	0	0	0	0	0	0	-	-
N#Cc1ccc(OCC(=O)Nc2ccc(S(=O)(=O)N3CCOCC3)cc2)cc1	-	0	-	0	-	-	-	-
CCCCn1c(N)c(N(CC(C)C)C(=O)CSCC(=O)Nc2ccc(OC)cc2)c(=O)[nH]c1=O	-	0	-	0	-	-	-	-
O=C(NC1CCCCC1)C(c1ccncc1)N(Cc1ccc2c(c1)OCO2)C(=O)C(F)(F)F (configuration not stated)	0	0	41	0	0	0	0	0
COCCSc1nnc(NC(=O)C2CC(=O)N(CCc3ccc(F)cc3)C2)s1 (configuration not stated)	0	0	0	0	-	-	-	-
CN(CC(=O)Nc1ccc(F)c(F)c1F)C(=O)C1CCCO1 (configuration not stated)	-	0	-	0	-	-	-	-
C=CCOC(=O)C1=C[C@@H](c2cn(C(C)=O)c3ccccc23)C[C@@H](OCc2ccc(CO)cc2)O1	-	0	-	0	-	-	-	-
